# Data published in ChEMBL document CHEMBL1221342, “Synthesis and in vitro antitumor activity of new 4,5-dihydropyrazole derivatives” (Bioorg Med Chem, 2010).
# Test system: not listed separately
# Assay: Inhibition of tubulin polymerization
# Conditions: not given
# Summary of the method: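 Tubulin (3 mg/mL HTS) in G-PEM buffer plus 5% glycerol, prepared at 4 °C, incubated at 37 °C with or without compound. Polymerization followed by A340 over 60 min. Polymer taken as the AUC, with untreated control AUC set to 100%. IC50 derived by non-linear regression.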
row,Compound,IC50 [µM]
1,CCN(CC)c1ccc(C2=NN(C(=O)CO)C(c3cc(OC)c(OC)c(OC)c3)C2)cc1 (centres undefined),6.14
2,COc1cc(C2CC(c3ccc(C)cc3)=NN2C(=O)CO)cc(OC)c1OC (centres undefined),7.72
3,CCN(CC)c1ccc(C2=NNC(c3cc(OC)c(OC)c(OC)c3)C2)cc1 (centres undefined),> 10
4,COc1cc(C2CC(c3ccc(C)cc3)=NN2C(C)=O)cc(OC)c1OC (centres undefined),> 10
5,COc1cc(C2CC(c3ccc(C)cc3)=NN2)cc(OC)c1OC (centres undefined),> 10
6,COc1cc(C2CC(c3ccc(N)cc3)=NN2C(C)=O)cc(OC)c1OC (centres undefined),10
7,COc1cc(C2CC(c3cccc(N)c3)=NN2C(C)=O)cc(OC)c1OC (centres undefined),> 10

# Test system: NCI-H460
# Assay: Cytotoxicity against human NCI-H460 cells after 72 hrs by SRB assay
# Type: functional, cell-based
# Conditions: NCI-H460, 72 h
# Summary of the method: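 NCI-H460 (ATCC) cells seeded in 96-well plates in growth medium. Scalar drug concentrations added 24 h after plating, then 72 h exposure. Surviving cells stained with sulforhodamine B, OD read at 570 nm. IC50 (50% growth inhibition) fitted from dose–response curves. Mean ± SE of at least three independent experiments.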
row,Compound,IC50 [µM]
1,COc1cc(C2CC(c3ccc(F)cc3)=NN2C(C)=O)cc(OC)c1OC (centres undefined),12
2,CCN(CC)c1ccc(C2=NN(C(=O)CO)C(c3cc(OC)c(OC)c(OC)c3)C2)cc1 (centres undefined),0.95
3,COc1cc(C2=NN(C(=O)COC(C)=O)C(c3cc(OC)c(OC)c(OC)c3)C2)ccc1O (centres undefined),4.5
4,COc1cc(C2CC(c3cccc(Br)c3)=NN2C(=O)CO)cc(OC)c1OC (centres undefined),1.1
5,COc1cc(C2CC(c3cccc(Br)c3)=NN2)cc(OC)c1OC (centres undefined),> 20
6,COc1ccc(C2=NN(C(C)=O)C(c3cc(OC)c(OC)c(OC)c3)C2)cc1 (centres undefined),> 20
7,COc1cccc(C2CC(c3cc(OC)c(OC)c(OC)c3)=NN2)c1 (centres undefined),11.6
8,COc1cc(C2CC(c3ccc(C)cc3)=NN2C(=O)CO)cc(OC)c1OC (centres undefined),0.69
9,COc1cc(C2CC(c3ccc(N(C)C)cc3)=NN2C(=O)COC(C)=O)cc(OC)c1OC (centres undefined),> 20
10,COc1ccc(C2CC(c3cc(OC)c(OC)c(OC)c3)=NN2C(C)=O)cc1 (centres undefined),> 20
11,COc1ccc(C2=NNC(c3cc(OC)c(OC)c(OC)c3)C2)cc1 (centres undefined),> 20
12,COc1cc(C2CC(c3ccc(N(C)C)cc3)=NN2)cc(OC)c1OC (centres undefined),> 20
13,CCN(CC)c1ccc(C2=NNC(c3cc(OC)c(OC)c(OC)c3)C2)cc1 (centres undefined),> 20
14,CCN(CC)c1ccc(C2=NN(C(=O)COC(C)=O)C(c3cc(OC)c(OC)c(OC)c3)C2)cc1 (centres undefined),5
15,COc1cc(C2CC(c3ccc(SC)cc3)=NN2C(C)=O)cc(OC)c1OC (centres undefined),8
16,COc1cc(C2CC(c3ccc(C)cc3)=NN2C(=O)COC(C)=O)cc(OC)c1OC (centres undefined),3.3
17,COc1cc(C2CC(c3ccc(C)cc3)=NN2C(C)=O)cc(OC)c1OC (centres undefined),1.3
18,COc1cc(C2CC(c3ccc(Br)cc3)=NN2)cc(OC)c1OC (centres undefined),> 20
19,COc1cc(C2=NN(C(=O)CO)C(c3cc(OC)c(OC)c(OC)c3)C2)ccc1O (centres undefined),1.85

row,Compound,IC50 [µM]
1,CCN(CC)c1ccc(C2CC(c3cc(OC)c(OC)c(OC)c3)=NN2C(C)=O)cc1 (centres undefined),13.8
2,COc1cc(C2CC(c3ccc(C)cc3)=NN2)cc(OC)c1OC (centres undefined),> 20
3,COc1cc(C2CC(c3ccc(Br)cc3)=NN2C(C)=O)cc(OC)c1OC (centres undefined),6
4,COc1cc(C2CC(c3ccc(F)cc3)=NN2)cc(OC)c1OC (centres undefined),> 20
5,COc1cccc(C2CC(c3cc(OC)c(OC)c(OC)c3)=NN2C(C)=O)c1 (centres undefined),> 20
6,COc1cc(C2=NN(C(C)=O)C(c3ccc(N(C)C)cc3)C2)cc(OC)c1OC (centres undefined),> 20
7,COc1cc(C2=NN(C(C)=O)C(c3cccc(O)c3)C2)cc(OC)c1OC (centres undefined),> 20
8,COc1cc(C2CC(c3ccc(N(C)C)cc3)=NN2C(=O)CO)cc(OC)c1OC (centres undefined),1.3
9,COc1cc(C2CC(c3cccc(O)c3)=NN2)cc(OC)c1OC (centres undefined),> 20
10,COc1cc(C2=NNC(c3cccc(O)c3)C2)cc(OC)c1OC (centres undefined),> 20
11,COc1cc(C2CC(c3ccc(SC)cc3)=NN2)cc(OC)c1OC (centres undefined),> 20
12,COc1cccc(C2=NNC(c3cc(OC)c(OC)c(OC)c3)C2)c1 (centres undefined),> 20
13,COc1cc(C2CC(c3cccc(Br)c3)=NN2C(=O)COC(C)=O)cc(OC)c1OC (centres undefined),> 20
14,COc1cc(C2CC(c3ccc(N)cc3)=NN2C(C)=O)cc(OC)c1OC (centres undefined),2.6
15,COc1cc(C2CC(c3ccc(Cl)cc3)=NN2C(C)=O)cc(OC)c1OC (centres undefined),11.9
16,COc1cc(C2CC(c3cccc(N)c3)=NN2C(C)=O)cc(OC)c1OC (centres undefined),0.74
17,COc1cccc(C2=NN(C(C)=O)C(c3cc(OC)c(OC)c(OC)c3)C2)c1 (centres undefined),> 20
18,COc1cc(C2=NNC(c3cc(OC)c(OC)c(OC)c3)C2)ccc1O (centres undefined),> 20
